In the library only some 3% were active in any assay of this set; here they are far more common.
Kir21 block: inhibitors of mouse Kir2.1 inward-rectifier potassium channel; 0.85% of 310,000 active; Inward rectifier potassium channel 2 (Mus musculus), P35561; B-score at 10 µM; HEK293-Kir2.1, FluxOR thallium flux fluorescence; active compounds read low;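 active = fluorescence ratio B-score at or below minus 3 SD of library scores, with starting-brightness B-score within 2 SD, cut at about -4.2 in these data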;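 note: channel flux triggered by added potassium and thallium sulfate stimulus; B-score of peak minus minimum fluorescence over baseline after thallium stimulus; more negative B-score means stronger Kir2.1 block with less thallium influx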
TRPC6 inhibitor: mouse TRPC6 channel inhibitors, primary screen, cell-based, HEK293, membrane potential dye; ACh-evoked depolarization; active compounds read low; B-score at 10 µM; 1.1% of 310,000 active; AID 2553, 2010;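 active = B-score under library mean minus 3 SD, initial fluorescence not abnormally high, positive integrated signal ratio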;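 note: B-score derived from integrated fluorescence ratio over the kinetic read; more negative B-score means stronger inhibition of depolarization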
Target sequence (Q61143 whole entry, looked up): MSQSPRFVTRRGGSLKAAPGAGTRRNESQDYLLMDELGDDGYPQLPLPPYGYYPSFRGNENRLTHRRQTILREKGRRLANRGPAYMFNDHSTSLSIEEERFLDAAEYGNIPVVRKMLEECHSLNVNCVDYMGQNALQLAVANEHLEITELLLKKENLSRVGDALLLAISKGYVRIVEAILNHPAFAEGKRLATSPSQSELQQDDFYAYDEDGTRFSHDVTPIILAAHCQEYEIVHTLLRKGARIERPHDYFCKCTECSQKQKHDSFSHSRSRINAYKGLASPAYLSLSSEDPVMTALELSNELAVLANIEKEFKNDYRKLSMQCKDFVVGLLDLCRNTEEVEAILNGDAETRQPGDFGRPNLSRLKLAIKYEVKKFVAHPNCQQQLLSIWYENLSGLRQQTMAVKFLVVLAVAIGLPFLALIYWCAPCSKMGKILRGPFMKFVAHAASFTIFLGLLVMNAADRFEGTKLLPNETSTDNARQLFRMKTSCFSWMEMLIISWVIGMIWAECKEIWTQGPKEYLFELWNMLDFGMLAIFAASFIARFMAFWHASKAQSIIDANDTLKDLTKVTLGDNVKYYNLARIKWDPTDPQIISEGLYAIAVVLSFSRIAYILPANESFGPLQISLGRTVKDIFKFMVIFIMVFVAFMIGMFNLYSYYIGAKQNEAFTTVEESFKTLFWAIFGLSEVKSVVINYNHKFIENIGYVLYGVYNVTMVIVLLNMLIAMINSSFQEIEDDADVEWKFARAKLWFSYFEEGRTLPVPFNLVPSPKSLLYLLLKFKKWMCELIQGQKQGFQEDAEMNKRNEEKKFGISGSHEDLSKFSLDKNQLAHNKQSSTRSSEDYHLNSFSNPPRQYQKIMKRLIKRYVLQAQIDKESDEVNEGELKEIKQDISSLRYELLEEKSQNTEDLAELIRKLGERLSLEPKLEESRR
TRPC4 block: inhibitors of mouse TRPC4 channel, primary screen, Fluo4 calcium, HEK293 TRPC4beta/mu-opioid cells | B-score at 10 µM | Short transient receptor potential channel 4 (Mus musculus), Q9QUQ5 | AID 2247, 2010 | 0.39% of 300,000 active | DAMGO-evoked Fluo4 calcium flux; active compounds read low;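 active = B-score over 3 SD under the library average, no early fluorescence shift, positive overall ratio signal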
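Assay system – HEK293 line stably carrying TRPC4beta and mu-opioid receptor · Doses – single dose · Detection – Fluo4 calcium-dye fluorescence, kinetic read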
TRPC6 activator: mouse TRPC6 channel activators, primary screen, cell-based, HEK293, membrane potential dye; B-score at 10 µM; Short transient receptor potential channel 6 (Mus musculus), Q61143; 0.13% of 310,000 active; HEK293-TRPC6 membrane potential dye fluorescence; active compounds read high;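 active = B-score of the integrated fluorescence ratio above library mean plus 3 SD, and starting fluorescence ratio within library mean plus 5 SD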;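 note: higher score means more depolarization so channel activation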
TRPC4 act: activators of mouse TRPC4 channel, primary screen, Fluo4 calcium, HEK293 TRPC4beta/mu-opioid cells. Short transient receptor potential channel 4 (Mus musculus), Q9QUQ5. Fluo4 calcium fluorescence; active compounds read high. B-score at 10 µM. 0.49% of 310,000 active;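 active = B-score above 5 SD of library B-scores, and initial fluorescence ratio not above library mean plus 5 SD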;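 note: positive B-score marks a calcium rise read as TRPC4 activation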
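System: HEK293 cells stably co-expressing mouse TRPC4beta and mu-opioid receptor; Schedule: Fluo4 dye loading 45 min at room temperature, 110 s recording; Detection: Fluo4 fluorescence, kinetic; Evaluation: B-scored integrated calcium fluorescence ratio; Controls: buffer (low) and maximal DAMGO (high).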
TRPC4 potent: positive allosteric modulators of TRPC4, primary screen, cell-based, mouse TRPC4beta, HEK293 mu-opioid, Fluo-4 calcium. Short transient receptor potential channel 4 (Mus musculus), Q9QUQ5. DAMGO EC20, Fluo-4 Ca2+ flux; active compounds read high. B-score at 10 µM. 0.42% of 310,000 active;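 active = B-score of calcium response area above 5 SD of library B-scores, with initial fluorescence ratio within 5 SD of library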
hERG ctr: hERG channel inhibition, counter-screen for Kir2.1 inhibitor project, cell-based, thallium flux. 20% of 320 active. hERG-expressing cells. shares compounds with Kir21 block. AID 2236, 2010. inhibition, % at 10 µM;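 note: host cells are CHO cells stably expressing hERG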
KCNK9 spec: KCNK9 channel inhibition, selectivity assay for Kir2.1 inhibitor project, cell-based; shares compounds with Kir21 block; KCNK9-expressing cells, ion flux inhibition; inhibition, % at 10 µM; 5% of 320 active; AID 2329, 2010
Kir21 ephys inh: mouse Kir2.1 channel blockers, Kir2.1 inhibitor project, cell-based, secondary, automated electrophysiology. shares compounds with Kir21 block. inhibition, % at 25 µM. AID 463252, 2010. Kir2.1 cells, automated patch-clamp current inhibition. 71% of 320 active
HEK293 TRPC6 ctr: parental HEK293 membrane potential modulation, confirmation, counter-screen for TRPC6 modulator project, cell-based; membrane potential signal change, % at 10 µM; AID 488924, 2010; membrane potential dye fluorescence; shares compounds with TRPC6 inhibitor; 51% of 2,400 active;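 active = membrane potential signal moves up or down beyond 5 SD from buffer-only wells, on both duplicate plates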
HEK293 MPD ctr 2: second counter-screen for TRPC6 modulators: effect in parental HEK293 cells. inhibition, % at 10 µM. 14% of 2,400 active. membrane potential dye fluorescence; after compound, maximal acetylcholine stimulation. shares compounds with TRPC6 inhibitor. AID 488926;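 active = membrane potential signal drops by more than 5 SD from the mean control signal, in both duplicate plates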
TRPC4/MOR mod: TRPC4 modulation by TRPC6 hit compounds, confirmation, selectivity assay for TRPC6 modulator project, cell-based, HEK293 TRPC4/mu-opioid, membrane potential dye, mouse; shares compounds with TRPC6 inhibitor; membrane potential fluorescence; percent change from control (negative = decrease, positive = increase), % at 10 µM; 69% of 2,400 active; AID 488927, 2010;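 active = membrane potential signal moved up or down beyond 5 SD of buffer control wells, in both duplicate plates, actives on both sides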
TRPC4 ctr inh 2: second check of whether TRPC6 modulators also affect mouse TRPC4 | HEK293 TRPC4/mu-opioid, membrane potential dye fluorescence; stimulated with maximal-effect DAMGO | inhibition, % at 10 µM | AID 488928 | shares compounds with TRPC6 inhibitor | 55% of 2,400 active;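 active = drop in membrane potential signal beyond 5 SD of the control wells in both duplicate plates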;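 note: TRPC4 counter screen for TRPC6 hits run under conditions tuned for TRPC6 not TRPC4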
TRPC6 inh conf: mouse TRPC6 channel inhibitors, confirmation, HEK293 cells, membrane potential dye, duplicate. inhibition, % at 10 µM. ACh-evoked depolarization. 43% of 3,300 active. shares compounds with TRPC6 inhibitor;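 active = fluorescence ratio falls more than 5 SD below the full-stimulation control mean, in both duplicate runs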;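 note: integrated fluorescence ratio of peak minus minimum over baseline after agonist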
TRPC6 act conf: mouse TRPC6 channel activators, confirmation, HEK293 cells, membrane potential dye, duplicate. shares compounds with TRPC6 inhibitor. AID 488961, 2010. HEK293-TRPC6 membrane potential dye fluorescence, FDSS. activation, % at 10 µM. 11% of 2,800 active;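 active = ratio signal rise beyond 5 SD above unstimulated control wells' mean, seen in both duplicate runs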
Of the large screens only hits and unclear results are named; the others gave an inactive call (follow-up assays come after a bar, where shown). Unless noted, the rule behind the calls is not given here.

CN(C)CCSC1c2ccccc2CSc2ccccc21 (stereo unspecified)	TRPC6 inhibitor -6.22 | HEK293 TRPC6 ctr inactive | HEK293 MPD ctr 2 78.0% | TRPC4/MOR mod 11.0% | TRPC4 ctr inh 2 49.5% | TRPC6 inh conf 74.0%
CCCCCSc1cc(OC)c(CCN)cc1OC	Kir21 block -6.23, TRPC6 inhibitor -6.52 | hERG ctr inactive | KCNK9 spec inactive | Kir21 ephys inh 26.1% | HEK293 TRPC6 ctr inactive | HEK293 MPD ctr 2 inactive | TRPC4/MOR mod inactive | TRPC4 ctr inh 2 59.0% | TRPC6 inh conf 40.0% | TRPC6 act conf inactive
COc1ccc(-c2nn(CCC#N)cc2C(=O)Nc2ccc(C(C)=O)cc2)cc1[N+](=O)[O-]	none
Cc1cc(N2CCNCC2)nc2ccccc12	TRPC4 potent 13
COc1ccc(C(CNC(=O)Cc2ccc(Cl)c(Cl)c2)N(C)C)cc1 (stereo unspecified)	TRPC4 act 173
O=C(Cc1ccccc1)Oc1cccc(-n2cnnn2)c1	none
Nc1c2c(nc3sc4c(c13)CCCC4)CCCC2	TRPC6 inhibitor -5.9 | HEK293 TRPC6 ctr inactive | HEK293 MPD ctr 2 inactive | TRPC4/MOR mod -8.0% | TRPC4 ctr inh 2 61.5% | TRPC6 inh conf inactive | TRPC6 act conf inactive
CSc1ccc(CN2CCN(Cc3ccccc3Cl)CC2)cc1	Kir21 block -4.92
Cn1c(N2CCNCC2)nc2ccccc21	TRPC4 act 105
Cc1cc(C)n(CCOC(=O)C2C(C=C(Cl)Cl)C2(C)C)n1 (stereo unspecified)	Kir21 block -9.84 | hERG ctr inactive | KCNK9 spec inactive | Kir21 ephys inh 40.9%
COc1ccc(OC)c(N2C(=O)/C(=C/c3ccco3)C(=O)NC2=S)c1	TRPC4 potent 10
CCN1CCN(c2ccc([N+](=O)[O-])cc2C=C2C(=O)NC(=O)NC2=O)CC1	TRPC4 potent 15
CCN(CC)c1ccc(N=Cc2c(O)n(Cc3ccco3)c(=O)[nH]c2=O)cc1	none
CSc1ccc(CN2CCN(C(=O)Cc3ccccc3)CC2)cc1	none
COc1cccc(C(=O)C2CN(C)CC2c2ccc(Cl)cc2)c1 (stereo unspecified)	Kir21 block -7.11 | hERG ctr 46.0% | KCNK9 spec inactive | Kir21 ephys inh 25.2%
Cc1nn(CC(=O)N2CCC3(CC2)OCCO3)c(=O)c2cc3ccccc3n12	none
COc1ccc(C(=O)C2CN(C)CC2c2ccc(Cl)cc2)cc1 (stereo unspecified)	Kir21 block -6.37 | hERG ctr 51.0% | KCNK9 spec inactive | Kir21 ephys inh inactive
O=C1NC(=O)C(CCc2ccncc2)(Cc2ccc(OCc3ccccc3)cc2)C(=O)N1	none
CC1CC(C)CN(CC(=O)c2ccc(OC(F)F)cc2)C1 (stereo unspecified)	TRPC4 act 52
COc1ccc(C(=O)CN2CCCCC2)cc1	none
CC(=O)N1CCN(c2ccc([N+](=O)[O-])cc2C=C2C(=O)NC(=O)NC2=O)CC1	none
FC(F)(F)c1ccccc1N1CC1c1ccncc1 (stereo unspecified)	none
CN1CC=C(/C=C/c2ccc(-c3ccccc3)cc2)CC1	none
CC(ON1CC1(C(F)(F)F)C(F)(F)F)(C(N)=O)C(N)=O (stereo unspecified)	none
CN1C2CCC1CC(OC(c1ccccc1)c1ccccc1N)C2 (stereo unspecified)	TRPC6 inhibitor -5.56 | HEK293 TRPC6 ctr 110.5% | HEK293 MPD ctr 2 92.5% | TRPC4/MOR mod 21.0% | TRPC4 ctr inh 2 40.5% | TRPC6 inh conf 87.5%
O=C(O)C1Cc2ccccc2N2CCCC12 (stereo unspecified)	none
CCOC(=O)C(=CNc1ccc(C(O)(C(=O)OCC)C(F)(F)F)cc1C)C(=O)OCC (stereo unspecified)	none
CN1CC(C(=O)c2ccc(Cl)cc2)C(c2ccccc2F)C1 (stereo unspecified)	none
CN1C2CCC1C(COC(=O)c1ccccc1)C(O)C2 (stereo unspecified)	none
CSc1ccc(CNC(C)C(O)c2ccccc2)cc1 (stereo unspecified)	Kir21 block -5.52
CCOc1ccc(Cl)cc1CNCCc1ccc(F)cc1	Kir21 block -6.41 | hERG ctr inactive | KCNK9 spec inactive | Kir21 ephys inh 57.1%
